This is a sample that favours compounds with a hit; in the whole collection about 1.2% have one here.
TRPML3 agonist: human TRPML3 channel agonists, primary screen, cell-based, HEK293 TRPML3-YFP, Fluo-8 calcium fluorescence, 3 µM. Mucolipin-3 (Homo sapiens), Q8TDD5. 100% = the carbachol control signal. activation, % at 3 µM. hit rate 0.29% among 220,000. AID 1448, 2008;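 active = activation above its plate's cutoff, the mean activation of the plate's test wells plus 3 SD, cut at about 12% in these data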;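 also: 0% = DMSO only wells and 100% = carbachol wells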
Target sequence (Q8TDD5 whole entry, looked up): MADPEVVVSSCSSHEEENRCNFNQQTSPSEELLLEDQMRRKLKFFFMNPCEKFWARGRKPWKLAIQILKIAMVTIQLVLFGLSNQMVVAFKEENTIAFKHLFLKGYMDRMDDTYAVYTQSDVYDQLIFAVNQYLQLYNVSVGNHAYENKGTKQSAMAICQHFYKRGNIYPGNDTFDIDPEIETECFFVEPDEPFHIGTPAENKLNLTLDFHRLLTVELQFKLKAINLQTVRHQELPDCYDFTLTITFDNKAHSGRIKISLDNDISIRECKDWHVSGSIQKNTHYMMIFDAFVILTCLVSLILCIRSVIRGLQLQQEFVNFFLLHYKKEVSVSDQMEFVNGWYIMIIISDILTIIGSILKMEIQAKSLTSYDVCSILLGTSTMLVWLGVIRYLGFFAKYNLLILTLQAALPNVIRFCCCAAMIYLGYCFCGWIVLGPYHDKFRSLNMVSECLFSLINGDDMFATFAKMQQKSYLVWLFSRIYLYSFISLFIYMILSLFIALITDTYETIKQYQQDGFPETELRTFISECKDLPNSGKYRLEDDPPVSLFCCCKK
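Test system: HEK293 cells stably carrying human TRPML3-YFP; Doses: single dose, 3 µM final nominal compound, 0.3% DMSO final; Schedule: dye loading 1 h 37 °C then 30 min ambient, 125 s read; Technique: Fluo-8 calcium fluorescence; Benchmarks: high control carbachol 87 µM, low control DMSO.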
M1 PAM parental: nonselective calcium activators in parental CHO-K1 cells, primary screen, counter-screen for M1 PAM project, cell-based, Fluo-8 calcium fluorescence, full deck, 1536-well. ATP EC20; 0% at ATP EC20, 100% at ATP max. activation, % at 3 µM. hit rate 0.02% among 360,000;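 active = activation above the run cutoff, the mean activation of all test compounds plus 3 SD, cut at about 40% in these data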;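 also: peak over basal fluorescence ratio in a 140 s read after ATP addition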
CHO-K1 Ca antag: M1 antagonist counterscreen hit in parental CHO-K1 cells | inhibition, % at 3 µM | hit rate 0.6% among 360,000 | ATP-induced calcium, Fluo-8 fluorescence;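 active = inhibition above a per-plate cutoff, the plate's mean sample inhibition plus 3 SD, cut at about 24% in these data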;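 also: 0% = DMSO plus EC80 ATP and 100% = DMSO alone without ATP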
M1 ag parental: counter-screen for M1 agonists: effect in parental CHO-K1 cells. Fluo-8 calcium fluorescence; scaled to maximal ATP response, vehicle zero. activation, % at 3 µM. hit rate 0.48% among 360,000; in the data active = activation above about 15%;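 also: untransfected CHO-K1 host cells lacking M1 receptor as counterscreen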
TRPN1 ag: zebrafish TRPN1 channel agonists, primary screen, cell-based, HEK293, calcium fluorescence. HEK293 zebrafish TRPN1-YFP, Fluo-8 calcium fluorescence; 100% = response to 87 µM carbachol. hit rate 0.18% among 220,000. AID 1424, 2008. transient receptor potential cation channel N1 (TRPN1/NompC), Danio rerio. activation, % at 3 µM;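 active = activation above its plate's cutoff, the mean activation of test wells on that plate plus 3 SD, cut at about 19% in these data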;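 also: 0% = DMSO alone and 100% = 87 µM carbachol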
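Control set: carbachol 87 µM as high control, DMSO as low control; system: HEK293 stable line with zebrafish TRPN1-YFP; read-out: % activation versus carbachol response; detection: intracellular calcium fluorescence with Fluo-8; doses: single test compound dose, 3 µM nominal, 0.3% DMSO; schedule: dye 1 h 37 °C plus 30 min RT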
* = called active by the depositor; x = no result shown.

SMILES	TRPML3 agonist	M1 PAM parental	CHO-K1 Ca antag	M1 ag parental	TRPN1 ag
C#CCOc1ccc(/C=C2/C(=O)N(c3cccc(C(=O)O)c3)N=C2C)cc1OC	x	-19	26*	-1	x
O=C(CCCN1CCC(C(O)c2ccc(F)cc2)CC1)c1ccc(F)cc1 (centres undefined)	x	2	-6	5	x
Cc1ccc(CNC(=O)/C=C/[C@H]2O[C@@H](n3cc(C)c(=O)[nH]c3=O)C[C@@H]2O)o1	x	7	-11	1	x
CC(C)NC(=O)Nc1nnc([C@H]2C[C@H](O)[C@@H](CO)O2)s1	x	4	-6	0	x
Nc1c(C(=O)Nc2nccs2)sc2nc(-c3cccs3)cc(C(F)(F)F)c12	5	6	38*	27*	6
Cc1cc(C)c2cc(C#N)c(NCCCNC(=O)c3cccnc3)nc2c1	x	6	-8	2	x
CCCCN(C)C1=CC2=CC(=C(C#N)C#N)CCC2CC1 (centres undefined)	225*	-17	92*	578*	239*
CC(=O)Nc1ccc(-c2ccnc3c2CC(C)(C(=O)NCc2ccc(N4CCN(C)CC4)cc2)O3)cc1 (centres undefined)	x	13	-17	1	x
Brc1cccc(-c2nc3c4ccccc4ccn3c2Cc2ccccc2)c1	x	8	-8	1	x
CCCc1cc(CN(C)C(=O)c2ccc(OC3CCN(C(C)=O)CC3)c(OC)c2)[nH]n1	x	24	-11	0	x
O=C(COc1ccc2ccccc2c1)N1CCN(c2ccccc2O)CC1	1	-6	24*	1	2
O=C(O)c1cc2c(ncc3c(=O)n(-c4ccccc4)[nH]c32)s1	x	11	-9	0	x
C=CCN1C(=O)/C(=C/c2ccc(O)c(OC)c2)S/C1=N/c1nccs1	16*	11	24*	17*	32*
c1ccc(Oc2ccc(-c3ccnc4nc(N5CCOCC5)nn34)cc2)cc1	-1	1	14	1	-3
CCCCN(C(=O)CSc1nnc(-c2ccc(OC)cc2)n1CC)c1c(N)n(Cc2ccccc2)c(=O)[nH]c1=O	1	-12	28*	0	1
Cc1ccccc1-c1cnc(C(O)c2cccc(C)c2C)[nH]1 (centres undefined)	x	1	0	0	x
O=C(Cc1cccc2c(=O)cc(-c3ccccc3)oc12)OCCN1CCOCC1	x	1	10	4	x
CC1(C(=O)Nc2cccc3c2CCCC3)CCN1C(=O)c1cccc(F)c1 (centres undefined)	x	24	-24	0	x
O=C(COc1ccc2ccccc2c1Br)Nc1ccncc1	x	-12	11	15*	x
O=C1/C(=C\c2ccc(O)cc2)SC(=S)N1c1cccnc1	3	11	7	17*	11
COc1ccc(CCNS(=O)(=O)c2ccc3c(c2)CCN3C(=O)CCC(=O)O)cc1OC	1	12	5	19*	0
Cc1c(CC(=O)NCC(=O)NCC(=O)N[C@@H](Cc2ccccc2)C(=O)O)c(=O)oc2c(C)c(O)ccc12	x	-12	-6	0	x
O=C(NCC(F)(F)F)c1ccc2sc([C@@H]3O[C@H](CO)[C@H](O)[C@H](O)[C@H]3O)nc2c1	x	-2	-7	0	x
CC(CNCc1ccc2c(c1)OCO2)NCc1ccc2c(c1)OCO2 (centres undefined)	0	43*	-24	2	-1
COc1ccc(S(=O)(=O)Nc2ccccc2C(=O)Nc2nc(-c3ccc(F)cc3)cs2)cc1OC	8	-7	33*	15	14
COc1ccc(C)cc1S(=O)(=O)NC1CCCCCC1	x	-17	6	0	x
CCCCN(C(C)=O)c1c(CC)nc2ccc(C(=O)NCCOc3ccc(OC)cc3)cn12	x	-6	10	1	x
COc1cc(NC(=O)C/C(C)=N/NC(=O)C(=O)NCCO)c(OC)cc1Cl	0	-15	55*	0	-1
COc1ccccc1C(=O)NC(=O)CSc1nnc(C)s1	x	-4	55*	0	x
Clc1ccccc1-c1cnc2sc(NCc3ccc4c(c3)OCO4)nn12	x	-14	2	0	x
